In ChEMBL document CHEMBL1124427, “Studies on prodrugs. 11. Synthesis and antimicrobial activity of N-[(4-methyl-5-methylene-2-oxo-1,3-dioxolan-4-yl)oxy]norfloxacin ” (J Med Chem, 1989):
In brackets after ≈: the same amount, converted by molar mass.

What was measured:
[1] = Area under curve value of compound per hour after oral administration; type: ADME
In short: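 Mice were dosed orally at the equivalent of 50 mg/kg NFLX, suspended in 0.5% sodium (carboxymethyl)cellulose. They were killed by bleeding at 0.25, 0.5, 1.0, 2.0, 3.0 and 4.0 h. Serum NFLX was measured by HPLC with UV detection at 280 nm, and AUC was expressed in µg/mL per h.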

Escherichia coli [2] = test: Oral efficacy of compound after peroral administration on systemic infection by Escherichia coli KC-14; type: functional
In short: (§1)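 Groups of five male ddY mice (20 ± 2 g) were given 0.5 mL of bacteria intraperitoneally at 10 or 100 times the 50% lethal dose. One hour after infection they were treated orally with compound suspended in 0.5% sodium (carboxymethyl)cellulose. Survival was scored at 1 week, and ED50 is given with 95% confidence limits.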

Escherichia coli [3] = test: Oral efficacy of compound after peroral administration on systemic infection by Escherichia coli KC-14 in rat; type: functional
Escherichia coli [4] = test: (§2) Minimum inhibitory concentration tested against Escherichia coli KC-14; type: functional
In short: (§3)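 Agar dilution used serial 2-fold dilutions in Mueller-Hinton agar, with plate concentrations of 0.006–100 µg/mL and an inoculum of about 10^8 cfu/mL.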

Klebsiella pneumoniae = test: Minimum inhibitory concentration tested against Klebsiella pneumoniae PC1602; type: functional; in short: as §3
Proteus vulgaris = test: Minimum inhibitory concentration tested against Proteus vulgaris OX-19; type: functional; in short: as §3
Pseudomonas aeruginosa [5] = test: Oral efficacy of compound after peroral administration on systemic infection by Pseudomonas aeruginosa E-2; type: functional; in short: as §1
Pseudomonas aeruginosa [6] = test: Minimum inhibitory concentration tested against Pseudomonas aeruginosa E-2; type: functional; in short: as §3
[7] = Lethal dose of compound after peroral administration in rats; type: toxicity, organism-based; conditions: rat, in vivo, po
In short: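 Each compound was given orally as a suspension in 0.5% CMC. Deaths were counted over 1 week, and LD50 was calculated by the method of Weil.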

Staphylococcus aureus [8] = test: Oral efficacy of compound after peroral administration on systemic infection by Staphylococcus aureus IID803; type: functional; in short: as §1
Staphylococcus aureus [9] = test: Minimum inhibitory concentration tested against Staphylococcus aureus FDA207PJC-1; type: functional; in short: as §3
Serratia marcescens = test: Minimum inhibitory concentration tested against Serratia marcescens LAM 1184; type: functional; in short: as §3
Bacillus subtilis = test: Minimum inhibitory concentration tested against Bacillus subtilis ATCC 6633; type: functional; in short: as §3
Escherichia coli [10] = test: Effective dose of compound against Escherichia coli KC-14 in mice after oral administration
Escherichia coli [11] = test: as §2; type: functional; remark: listed apart in the source
In short: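 MIC by serial 2-fold agar dilution on Mueller-Hinton agar, with an inoculum of about 10^8 cfu/mL and plate concentrations of 0.006–100 μg/mL.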

Escherichia coli [12] = test: Effective dose of compound against Escherichia coli KC-14 in mice after oral administration; remark: listed apart in the source

Row | SMILES | AUC [1] [ng·h/mL] | ED50 (Escherichia coli [2]) [mg/kg] | ED50 (Escherichia coli [3]) [mg/kg] | MIC (Escherichia coli [4]) [µg/mL] | MIC (Klebsiella pneumoniae) [µg/mL] | MIC (Proteus vulgaris) [µg/mL] | ED50 (Pseudomonas aeruginosa [5]) [mg/kg] | MIC (Pseudomonas aeruginosa [6]) [µg/mL] | LD50 [7] [mg/kg] | ED50 (Staphylococcus aureus [8]) [mg/kg] | MIC (Staphylococcus aureus [9]) [µg/mL] | MIC (Serratia marcescens) [µg/mL] | MIC (Bacillus subtilis) [µg/mL] | ED50 (Escherichia coli [10]) [mg/kg] | MIC (Escherichia coli [11]) [µg/mL] | ED50 (Escherichia coli [12]) [mg/kg]
1 | C=C1OC(=O)OC1(C)ON1CCN(c2cc3c(cc2F)c(=O)c(C(=O)O)cn3CC)CC1 (stereo not given) | 5400 | 1.31 | 2.68 | 1.56 (≈ 3.49 µM) | 0.1 (≈ 0.224 µM) | 0.05 (≈ 0.112 µM) | 17.7 | 6.25 (≈ 14 µM) | > 4000 | 70.7 | 0.78 (≈ 1.74 µM) | 3.12 (≈ 6.97 µM) | 0.19 (≈ 0.425 µM) | 1.31 |  | 
2 | CCn1cc(C(=O)O)c(=O)c2cc(F)c(N3CCN(Cc4oc(=O)oc4C)CC3)cc21 | 5700 | 1.93 | 6.16 |  | 0.1 (≈ 0.232 µM) | 0.1 (≈ 0.232 µM) | 20.3 | 1.56 (≈ 3.62 µM) | > 4000 | 93.3 | 0.39 (≈ 0.904 µM) | 0.39 (≈ 0.904 µM) | 0.19 (≈ 0.44 µM) |  | 0.2 (≈ 0.464 µM) | 1.93
3 | CCn1cc(C(=O)O)c(=O)c2cc(F)c(N3CCNCC3)cc21 [NORFLOXACIN] | 1800 | 3.15 |  |  | 0.05 (≈ 0.157 µM) | 0.05 (≈ 0.157 µM) | 77.1 | 0.39 (≈ 1.22 µM) | > 4000 |  | 0.19 (≈ 0.595 µM) | 0.19 (≈ 0.595 µM) | 0.19 (≈ 0.595 µM) |  | 0.1 (≈ 0.313 µM) | 3.13
